APJ antagonist – antagonists of human APJ apelin receptor; inhibition, % at 20 µM; 330,000 tested, 0.32% active; CHO-K1 APJ beta-arrestin complementation, luminescence;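 active means inhibition above about 40% at 20 µM, limit read from the data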;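 further: cells challenged with 10 nM apelin-13 agonist together with compound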
CXCR6 inh – CXCR6 (human) receptor inhibition; AID 602244; O00574; 360,000 tested, 0.36% active; CHO-K1 PathHunter CXCR6 beta-arrestin, luminescence; inhibition, % at 20 µM; in the data active means inhibition above about 34%, passing the limit was not always enough;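 further: antagonist mode with CXCL16 agonist at 10 nM final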
Target sequence (O00574 whole entry, looked up): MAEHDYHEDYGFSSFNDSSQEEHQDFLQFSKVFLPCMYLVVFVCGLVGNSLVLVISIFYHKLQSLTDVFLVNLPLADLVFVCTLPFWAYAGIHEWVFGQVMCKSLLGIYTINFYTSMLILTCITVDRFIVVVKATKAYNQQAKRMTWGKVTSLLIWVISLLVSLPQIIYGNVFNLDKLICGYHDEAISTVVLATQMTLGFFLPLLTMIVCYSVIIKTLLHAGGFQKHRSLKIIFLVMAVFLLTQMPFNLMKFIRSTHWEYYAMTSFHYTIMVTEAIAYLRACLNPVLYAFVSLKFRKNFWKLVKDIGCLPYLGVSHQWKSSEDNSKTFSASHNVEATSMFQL
CCR6 antagonist – antagonists of human CCR6 receptor; 340,000 tested, 0.49% active; AID 493098; CHO-K1 CCR6 PathHunter beta-arrestin, luminescence, CCL20-stimulated; P51684; inhibition, % at 20 µM;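 active means compounds whose inhibition of the agonist-driven luminescence signal at 20 µM reaches about 50%, limit read from the data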;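 further: cells stimulated with CCL20 at 14 nM final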
APJ agonist – agonists of human APJ apelin receptor | CHO-K1 APJ PathHunter beta-arrestin, luminescence; 0% DMSO wells, 100% apelin | activation, % at 20 µM | 330,000 tested, 0.11% active | AID 2520;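 active means activation more than six SD over the plate average, tested at 20 µM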
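Test system: CHO-K1 APJ beta-arrestin complementation cell line | Compound: Single test compound dose, 20 µM final, 1% DMSO | Incubation: Compound 90 min 25 °C, reagent 1 h | Measured by: beta-gal luminescence | Read-out basis: APJ–arrestin association signal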
EBI2 block – blocks human EBI2 receptor beta-arrestin signaling; 360,000 tested, 0.81% active; AID 651636; EBI2 beta-arrestin recruitment, luminescence, 7a,25-OHC stimulated; P32249; inhibition, % at 5 µM; in the data active means inhibition above about 38%;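 further: enzyme fragment complementation signal reports receptor beta-arrestin coupling in cells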
EBI2 antag conf – EBI2 (human) antagonism, single concentration confirmation; inhibition, % at 5 µM; shares compounds with EBI2 block; AID 651997; 2,400 tested, 29% active; EBI2 beta-arrestin luminescence, 7a,25-OHC antagonism;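 active means inhibition of at least 50%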
EBI2 ag – counter-screen for EBI2 antagonists: EBI2 agonist activity; shares compounds with EBI2 block; EBI2-expressing cells, agonist mode, luminescence, 60 min; 0% vehicle, 100% 7α,25-dihydroxycholesterol control; activation, % at 5 µM; 2,400 tested, under 10 active;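 active means activation of at least 50%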
bGal counter – inhibits E. coli beta-galactosidase, counter-screen for EBI2 antagonists; AID 652176; shares compounds with EBI2 block; purified beta-galactosidase, luminescent Galacton Star, 15 min; 2,400 tested, 1% active; inhibition, % at 5 µM;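 active means replicate-average signal at least 3 plate SD below neutral wells, shown as high inhibition, flagging enzyme-inhibiting false positives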;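 further: higher means stronger loss of beta-gal luminescence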
A number is an active result; n = inactive; x = no result given. The list is not random: actives were taken first. Their share in the collection is about 1.5%.

SMILES	APJ antagonist	CXCR6 inh	CCR6 antagonist	APJ agonist	EBI2 block	EBI2 antag conf	EBI2 ag	bGal counter
Nc1cccc(Oc2ccc3c(c2)C(=O)N(CC2CCCO2)C3=O)c1 (stereo unspecified)	n	n	n	n	n	x	x	x
Cc1[nH]c(-c2ccc(F)cc2)cc1C(=O)N1CCN(c2cccc(Cl)c2)CC1	n	n	n	n	91	61	n	n
COc1ccc(NC(=O)N2CCC(C(=O)c3ccc(F)cc3)CC2)cc1	n	n	n	n	53	n	n	n
Cc1cccc(NS(=O)(=O)c2ccc(C)c(NS(=O)(=O)c3cccs3)c2)c1	n	n	n	n	n	x	x	x
N#CCCn1cc(/C=C(\C#N)c2nc3ccccc3s2)c(-c2ccc(F)cc2)n1	n	n	n	n	45.5	n	n	n
O=C(Nc1c(C(=O)N2CCOCC2)cnn1-c1ccccc1)c1cccc(F)c1	n	n	n	n	n	x	x	x
CC(C)C[C@H]1CN([C@@H](CC(C)C)CN2CCC[C@@H]2CN2C(=S)NC[C@@H]2Cc2ccc(O)cc2)C(=S)N1CCc1ccccc1	x	n	x	x	n	x	x	x
O=C(c1ccc(Cl)cc1)C1CCN(C(=O)c2ccc(F)cc2)CC1	n	n	n	n	49	n	n	n
O=C(Nc1ccc(Oc2ccccc2)nc1)C1CCCCN1Cc1ccc(O)cc1 (stereo unspecified)	n	n	x	n	85.6	54.7	n	n
O=C1c2ccccc2S(=O)(=O)c2cc(C(=O)N3CCN(c4ccc(Cl)cn4)CC3)ccc21	n	n	n	n	n	x	x	x
CC(Oc1ccc2oc3ccccc3c2c1)C(=O)NC12CC3CC(CC(C3)C1)C2 (stereo unspecified)	n	n	n	n	53.7	n	n	n
Cc1ccc(N/C=C(\C#N)c2ccc(OCCCF)cc2)cc1	n	n	n	n	81	52	n	n
CC(C)C[C@H]1CNC(=S)N1C[C@H]1CCCN1C[C@H](CC(C)C)N1C[C@H](Cc2ccc(O)cc2)N(CCc2ccccc2)C1=S	x	n	x	x	43	n	n	n
COc1ccc(NC(=O)N2CCCC(c3nc(-c4ccc(OC)cc4)no3)C2)cc1 (stereo unspecified)	n	n	n	n	57.8	n	n	n
CCCCCCn1c(N2CCN(c3cccc(Cl)c3)CC2)nc2c1c(=O)[nH]c(=O)n2C	n	n	n	n	36	n	n	n
O=C(Nc1cnn(Cc2ccc(Cl)c(Cl)c2)c1)C12CC3CC(CC(C3)C1)C2	n	n	n	n	42	n	n	n
O=C(/C=C/c1ccc([N+](=O)[O-])cc1)OCC(=O)N1c2ccccc2Sc2ccccc21	n	n	n	n	n	x	x	x
O=C(Nc1ccc2c(c1)OCO2)N1CCN(S(=O)(=O)c2ccc(Cl)cc2)CC1	n	n	n	n	48	n	n	n
CCc1nc2c(OCc3ccc(F)cc3)cccn2c1N(C)C(=O)CC(C)C	x	n	x	x	n	x	x	x
COCCCn1c(SCC(=O)O)nc2cc(OC)c(OC)cc2c1=N	n	n	n	n	n	x	x	x
CCN(CC)C(=S)SCC(=O)c1ccccc1	n	n	n	n	n	x	x	x
COC(=O)c1ccc(N2C(=O)C3CC(C)=C(C)CC3C2=O)cc1 (stereo unspecified)	n	n	n	n	n	x	x	x
CCOc1cc(CNc2ccc(Br)cc2)cc(Br)c1OCC(=O)NC(C)(C)C	n	n	n	n	66.1	n	n	n
COc1ccccc1N1CCN(S(=O)(=O)c2ccc3nc(-c4ccccc4)[nH]c3c2)CC1	n	n	n	n	53	n	n	n
CN(C)S(=O)(=O)c1cccc(NC(=O)c2cccc(N3C(=O)CCC3=O)c2)c1	n	n	n	n	n	x	x	x
SMILES	APJ antagonist	CXCR6 inh	CCR6 antagonist	APJ agonist	EBI2 block	EBI2 antag conf	EBI2 ag	bGal counter
O=C(CSc1ccc(Br)cc1)N1CCN(S(=O)(=O)c2ccccc2)CC1	n	n	n	n	90	67	n	n
COC(=O)c1ccc(Oc2ccc(C(F)(F)F)cn2)cc1	n	n	n	n	44	n	n	n
Cc1ccc(NCC(=O)c2ccc([N+](=O)[O-])cc2)cc1	n	n	n	n	n	x	x	x
CCn1c(SCC(=O)NC2CCCCC2)nnc1-c1cccs1	n	n	n	n	n	x	x	x
N#Cc1cc(-c2ccccc2)nnc1Oc1ccccc1	n	n	n	n	n	x	x	x
Cc1ccc2c(c1)[C@H]1[C@H](CO2)[C@H](c2ccccc2)[C@]2(C)C(=O)N(Cc3ccc(F)cc3)CC(=O)N12	n	n	n	n	n	x	x	x
FC(F)(F)c1cccc(Oc2nc(-c3ccccc3)nnc2C(F)(F)F)c1	n	n	n	n	n	x	x	x
Cc1ccc(NC(=O)CC(=O)Nc2ccc(C)cc2C)c(C)c1	n	n	n	n	n	x	x	x
CCCc1cc(C(=O)N2CCN(c3ccccc3C)CC2)cs1	n	n	n	n	63.1	n	n	n
CCCCOc1ccc(C(=O)NCC2(c3ccc(OC)cc3)CCOCC2)cc1	n	n	n	n	n	x	x	x
CC1(N=Cc2cc(Cl)ccc2O)COP(=O)(NC2CCCC2)OC1 (stereo unspecified)	x	n	n	x	n	x	x	x
CCOC(=O)N1CCN(C(=O)c2cc3ccc(OC)cc3[nH]2)CC1	n	n	n	n	59	n	n	n
Cc1cccc(NC(=O)c2nc[nH]c2C(=O)N2CCC(C)CC2)c1	n	n	n	n	n	x	x	x
O=C(c1cc2cc(Cl)ccc2[nH]1)N1CCN(c2ccccn2)CC1	n	n	n	n	80	67	n	n
CCOC(=O)C1=C(C)Nc2sc(C(=O)c3ccc(F)cc3)c(N)c2C1c1ccc(C(=O)OC)cc1 (stereo unspecified)	n	n	n	n	36.8	n	n	n
COc1ccc(Nc2c(-c3ccc(C)cc3)nc3cnccn23)cc1	n	n	n	n	n	x	x	x
COc1cc(NC(=O)N2CCc3nc(Nc4cc(Cl)cc(Cl)c4)ncc3C2)cc(OC)c1OC	x	n	x	x	47.1	n	n	n
CCN(CC)C(=O)Oc1ccc(Cl)c2cccnc12	n	n	n	n	n	x	x	x
CC(=O)N1CCN(c2nnc(-c3ccc(C)cc3)c3ccccc23)CC1	n	n	n	n	n	x	x	x
Cc1occc1C(=O)N1CCC2(CCCN(Cc3ccc(F)c(F)c3)C2)C1 (stereo unspecified)	n	n	n	n	n	x	x	x
Cc1ccc(NC(=O)CN(Cc2ccco2)Cc2ccccc2O)cc1C	n	n	n	n	n	x	x	x
C[C@H](CO)N1C[C@H](C)[C@H](CN(C)S(=O)(=O)c2cccc(C#N)c2)OCc2cnnn2CCCC1=O	x	n	x	x	n	x	x	x
Cc1cccc(S(=O)(=O)c2c(N)n(/N=C/c3ccco3)c3nc4ccccc4nc23)c1	n	n	n	n	58.5	67.7	n	n
COc1ccc(CCCNC(=O)C2CCC(=O)N(Cc3ccc(Cl)cc3)C2)cc1 (stereo unspecified)	n	n	n	n	49.0	n	n	n

Screening results deposited in PubChem BioAssay by Sanford-Burnham Center for Chemical Genomics.
